Experiments:
Plasmodium falciparum [1] = assay: Antimalarial activity against Plasmodium falciparum PH3 infected in human A positive erythrocytes assessed as inhibition of [G-3H]-hypoxanthine uptake after 24 hrs by liquid scintillation counting; type: functional, organism-based; conditions: PH3, 24 h
Plasmodium falciparum [2] = assay: Antimalarial activity against chloroquine-sensitive Plasmodium falciparum 3D7 infected in human A positive erythrocytes assessed as inhibition of [G-3H]-hypoxanthine uptake after 24 hrs by liquid scintillation counting; type: functional, organism-based; conditions: 3D7, 24 h
Plasmodium falciparum [3] = assay: Antimalarial activity against Plasmodium falciparum Dd2 infected in human A positive erythrocytes assessed as inhibition of [G-3H]-hypoxanthine uptake after 24 hrs by liquid scintillation counting; type: functional, organism-based; conditions: Dd2, 24 h
Plasmodium falciparum [4] = assay: Antimalarial activity against chloroquine-resistant Plasmodium falciparum TM6 infected in human A positive erythrocytes assessed as inhibition of [G-3H]-hypoxanthine uptake after 24 hrs by liquid scintillation counting; type: functional, organism-based; conditions: TM6, 24 h
Plasmodium falciparum [5] = assay: Antimalarial activity against chloroquine-resistant Plasmodium falciparum K1 infected in human A positive erythrocytes assessed as inhibition of [G-3H]-hypoxanthine uptake after 24 hrs by liquid scintillation counting; type: functional, organism-based; conditions: K1, 24 h
Plasmodium falciparum [6] = assay: Antimalarial activity against Plasmodium falciparum TM4 infected in human A positive erythrocytes assessed as inhibition of [G-3H]-hypoxanthine uptake after 24 hrs by liquid scintillation counting; type: functional, organism-based; conditions: TM4, 24 h
Plasmodium falciparum [7] = assay: Antimalarial activity against chloroquine-resistant Plasmodium falciparum VS/1 infected in human A positive erythrocytes assessed as inhibition of [G-3H]-hypoxanthine uptake after 24 hrs by liquid scintillation counting; type: functional; conditions: VS/1, 24 h
Plasmodium berghei [8] = assay: Antimalarial activity against blood stage of Plasmodium berghei NK65 infected in po dosed rat assessed as inhibition of parasite growth; type: functional
How it was run: (§1)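 Blood-stage Plasmodium berghei NK65 infection in rodents. Compounds were given by the route stated in each line. ED50 is the dose in mg/kg giving 50% parasite growth inhibition relative to the untreated blank control. Procedure follows earlier reports.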

Plasmodium berghei [9] = assay: Antimalarial activity against blood stage of Plasmodium berghei NK65 infected in po dosed rat assessed as minimum curative dose; type: functional
How it was run: (§2)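 Rodents infected with blood-stage Plasmodium berghei NK65 were dosed by the route given in each line. Read-out was the minimum clearance dose (MCD), the lowest dose clearing parasites, reported in mg/kg. Method follows earlier reports.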

[10] = Acute toxicity in po dosed Sprague-Dawley rat assessed as maximum tolerated dose; type: organism-based; conditions: in vivo
[11] = Therapeutic index, ratio of MTD for Sprague-Dawley rat to MCD for blood stage of Plasmodium berghei NK65; conditions: read-out: TI
How it was run: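 MCD (minimum clearance dose) comes from rodents infected with blood-stage P. berghei NK65, dosed orally except artesunate, which was given iv. MTD (maximum tolerated dose) comes from Sprague–Dawley rats. Both are in mg/kg. Therapeutic index is MTD divided by MCD.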

Rattus norvegicus = species: Rattus norvegicus; assay: Ratio of compound MTD to febrifugine MTD in Sprague-Dawley rat; type: ADME, organism-based; conditions: in vivo
Plasmodium falciparum [12] = assay: Antimalarial activity against chloroquine-resistant Plasmodium falciparum FVO infected in Aotus monkey assessed as cure rate at 2 mg/kg, po qd for 3 days; type: functional
How it was run: (§3)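 Aotus monkeys carrying chloroquine-resistant P. falciparum FVO were dosed orally once daily for 3 days at 2, 4, 8 or 16 mg/kg/day. Dosing began the day after parasitemia reached approximately 5,000 organisms per mm³. Cure means parasitemia cleared with no recrudescence. Cure rate is animals cured over total tested.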

Plasmodium falciparum [13] = assay: Antimalarial activity against chloroquine-resistant Plasmodium falciparum FVO infected in Aotus monkey assessed as cure rate at 4 mg/kg, po qd for 3 days; type: functional; how it was run: as §3
Plasmodium falciparum [14] = assay: Antimalarial activity against chloroquine-resistant Plasmodium falciparum FVO infected in Aotus monkey assessed as cure rate at 8 mg/kg, po qd for 3 days; type: functional; how it was run: as §3
Plasmodium falciparum [15] = assay: Antimalarial activity against chloroquine-resistant Plasmodium falciparum FVO infected in Aotus monkey assessed as cure rate at 16 mg/kg, po qd for 3 days; type: functional; how it was run: as §3
Plasmodium berghei [16] = assay: Antimalarial activity against blood stage of Plasmodium berghei NK65 infected in iv dosed rat assessed as inhibition of parasite growth; type: functional; how it was run: as §1
Plasmodium berghei [17] = assay: Antimalarial activity against blood stage of Plasmodium berghei NK65 infected in iv dosed rat assessed as minimum curative dose; type: functional; how it was run: as §2

| SMILES | IC50 (Plasmodium falciparum [1]) | IC50 (Plasmodium falciparum [2]) | IC50 (Plasmodium falciparum [3]) | IC50 (Plasmodium falciparum [4]) | IC50 (Plasmodium falciparum [5]) | IC50 (Plasmodium falciparum [6]) | IC50 (Plasmodium falciparum [7]) | ED50 (Plasmodium berghei [8]) | MCD (Plasmodium berghei [9]) | MTD [10] | selectivity ratio [11] | Ratio (Rattus norvegicus) | Activity (Plasmodium falciparum [12]) | Activity (Plasmodium falciparum [13]) | Activity (Plasmodium falciparum [14]) | Activity (Plasmodium falciparum [15]) | ED50 (Plasmodium berghei [16]) | MCD (Plasmodium berghei [17]) |
| --- | --- | --- | --- | --- | --- | --- | --- | --- | --- | --- | --- | --- | --- | --- | --- | --- | --- | --- |
| CCN(CC)Cc1cc(Nc2ccnc3cc(Cl)ccc23)ccc1O | 15.9 nM | 4.9 nM | 9.1 nM | 7.5 nM | 21.2 nM | 15.2 nM | 8.7 nM | – | – | – | – | – | – | – | – | – | – | – |
| O=C(Cn1cnc2ccccc2c1=O)[C@H]1NCC[C@@H]1O | 1.4 nM | 2.8 nM | 4.5 nM | 3.1 nM | 3.9 nM | 7.9 nM | 5.6 nM | 1.7 mg/kg | 9.9 mg/kg | 100 mg/kg | 10 | – | – | – | – | – | – | – |
| O=C(Cn1cnc2cccnc2c1=O)[C@H]1NCC[C@@H]1O | 1.1 nM | 1.8 nM | 2.3 nM | 2.1 nM | 3.1 nM | 4.1 nM | 3.6 nM | 1.2 mg/kg | 7.1 mg/kg | 450 mg/kg | 63 | > 10 | – | – | – | – | – | – |
| O=C(Cn1cnc2ccncc2c1=O)[C@H]1NCC[C@@H]1O | 1 nM | 1.4 nM | 2.2 nM | 3.4 nM | 2.8 nM | 3 nM | 4.1 nM | 1 mg/kg | 7.5 mg/kg | 350 mg/kg | 47 | > 10 | – | – | – | – | – | – |
| O=C(Cn1cnc2cccc(F)c2c1=O)[C@H]1NCC[C@@H]1O | 2.5 nM | 5.7 nM | 8.1 nM | 3.9 nM | 5.9 nM | 6.2 nM | 5.3 nM | 1.1 mg/kg | 6.3 mg/kg | 400 mg/kg | 63 | > 10 | – | – | – | – | – | – |
| O=C(Cn1cnc2cccc(C(F)(F)F)c2c1=O)[C@H]1NCC[C@@H]1O | 3.2 nM | 2.7 nM | 6.3 nM | 2.5 nM | 4.7 nM | 7.4 nM | 11.2 nM | 0.95 mg/kg | 6.7 mg/kg | 400 mg/kg | 60 | > 10 | – | – | – | – | – | – |
| O=C(Cn1cnc2cccnc2c1=O)[C@H]1NCC[C@@H]1OCc1ccccc1 | 0.2 nM | 0.21 nM | 0.17 nM | 0.08 nM | 0.24 nM | 0.33 nM | 0.13 nM | 0.19 mg/kg | 1.7 mg/kg | 250 mg/kg | 147 | – | 25% | 71% | 80% | 100% | – | – |
| CCO[C@H]1CCN[C@@H]1C(=O)Cn1cnc2cccc(F)c2c1=O | 0.18 nM | 0.21 nM | 0.26 nM | 0.17 nM | 0.24 nM | 0.22 nM | 0.25 nM | 0.31 mg/kg | 1.9 mg/kg | 250 mg/kg | 132 | – | 50% | 67% | 100% | 100% | – | – |
| CC(C)O[C@H]1CCN[C@@H]1C(=O)Cn1cnc2cccc(C(F)(F)F)c2c1=O | 0.54 nM | 0.36 nM | 0.78 nM | 0.31 nM | 0.61 nM | 0.39 nM | 0.68 nM | 0.23 mg/kg | 2.4 mg/kg | 250 mg/kg | 104 | – | – | – | – | – | – | – |
| O=C(Cn1cnc2cccnc2c1=O)[C@H]1NCC[C@H]1O | 11.4 nM | 16.3 nM | 21.9 nM | 13.2 nM | 19.8 nM | 32.7 nM | 28.7 nM | – | – | – | – | – | – | – | – | – | – | – |
| O=C(Cn1cnc2cccc(C(F)(F)F)c2c1=O)[C@H]1NCC[C@H]1O | 21.2 nM | 19.6 nM | 31.8 nM | 25.6 nM | 24.2 nM | 51.9 nM | 36.5 nM | – | – | – | – | – | – | – | – | – | – | – |
| O=C(Cn1cnc2cccnc2c1=O)[C@@H]1NCC[C@H]1O | 1 nM | 1.9 nM | 2.4 nM | 2 nM | 3.3 nM | 4 nM | 3.7 nM | – | – | – | – | – | – | – | – | – | – | – |
| O=C(Cn1cnc2cccc(C(F)(F)F)c2c1=O)[C@@H]1NCC[C@H]1O | 3.4 nM | 2.6 nM | 6.1 nM | 2.7 nM | 4.8 nM | 7.3 nM | 11 nM | – | – | – | – | – | – | – | – | – | – | – |
| C[C@H]1[C@H](OC(=O)CCC(=O)O)O[C@@H]2O[C@@]3(C)CC[C@H]4[C@H](C)CC[C@@H]1[C@@]24OO3 [ARTESUNATE] | – | – | – | – | – | – | – | – | – | – | 37 | – | – | – | – | – | 0.55 mg/kg | 6.8 mg/kg |
| CCN(CC)CCCC(C)Nc1ccnc2cc(Cl)ccc12 (configuration not stated) [CHLOROQUINE] | – | – | – | – | – | – | – | 4.5 mg/kg | 40 mg/kg | – | – | – | – | – | – | – | – | – |
| O=C(C[C@@H]1NCCC[C@H]1O)Cn1cnc2ccccc2c1=O [FEBRIFUGINE] | – | – | 2.1 nM | 3.1 nM | 2 nM | 5.4 nM | 4.2 nM | 2.3 mg/kg | 12 mg/kg | 35 mg/kg | 3 | – | – | – | – | – | – | – |
| OC(c1cc(C(F)(F)F)nc2c(C(F)(F)F)cccc12)C1CCCCN1 (configuration not stated) [MEFLOQUINE] | – | – | – | – | – | – | – | 1.1 mg/kg | 9.9 mg/kg | – | 61 | – | – | – | – | – | – | – |

From ChEMBL document CHEMBL1926628, “Febrifugine analogue compounds: synthesis and antimalarial evaluation” (Bioorg Med Chem, 2012)
